Results taken from ChEMBL document CHEMBL1146217, “Growth inhibition of Mycobacterium bovis, Mycobacterium tuberculosis and Mycobacterium avium in vitro: effect of 1-beta-D-2'-arabinofuranosyl and 1-(2'-deoxy-2'-fluoro-beta-D-2'-ribofuranosyl) pyrimidine nucleoside analogs” (J Med Chem, 2007).
Converted amounts (≈) assume the structure as drawn.

What was measured:
[1] = test system: Mycobacterium tuberculosis; assay: Antimycobacterial activity against Mycobacterium tuberculosis H37Ra at 100 ug/mL by microplate Alamar blue assay; assay type: functional
In short: (§1)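 MABA with M. bovis BCG, M. tuberculosis H37Ra or M. avium ATCC 25291. DMSO stocks (10 mg/mL) diluted in 7H9GC; final inoculum 2.5 × 10⁵ CFU/mL. Incubated 6 days, then alamar blue plus Tween 80 added and read by fluorescence after about 24 h. […]. Tested in triplicate at 100, 50, 10 and 1 µg/mL; two experiments, mean reported.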

Mycobacterium avium [2] = assay: Antimycobacterial activity against Mycobacterium avium ATCC 25291 at 100 ug/mL by microplate Alamar blue assay; assay type: functional; in short: as §1
[3] = test system: Mycobacterium tuberculosis; assay: Antimycobacterial activity against Mycobacterium tuberculosis H37Ra at 50 ug/mL by microplate Alamar blue assay; assay type: functional; in short: as §1
[4] = test system: Mycobacterium tuberculosis; assay: Antimycobacterial activity against Mycobacterium tuberculosis H37Ra at 10 ug/mL by microplate Alamar blue assay; assay type: functional; in short: as §1
[5] = test system: Mycobacterium tuberculosis; assay: Antimycobacterial activity against Mycobacterium tuberculosis H37Ra at 1ug/mL by microplate Alamar blue assay; assay type: functional; in short: as §1
[6] = test system: Mycobacterium tuberculosis; assay: Antimycobacterial activity against Mycobacterium tuberculosis H37Ra by microplate Alamar blue assay; assay type: functional
In short: (§2)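 Same alamar blue microplate setup (7H9GC, 2.5 × 10⁵ CFU/mL, 6 days, then dye read after about 24 h), using 2-fold compound dilutions. MIC90 is the lowest concentration giving about 90% inhibition relative to bacteria-only wells after background subtraction. Visual MIC is the lowest concentration preventing the blue-to-pink change.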

Mycobacterium avium [7] = assay: Antimycobacterial activity against Mycobacterium avium ATCC 25291 at 50 ug/mL by microplate Alamar blue assay; assay type: functional; in short: as §1
Mycobacterium avium [8] = assay: Antimycobacterial activity against Mycobacterium avium ATCC 25291 by microplate Alamar blue assay; assay type: functional; in short: as §2
Escherichia coli = assay: Antibacterial activity against Escherichia coli ATCC 25922 after 16 to 20 hrs by broth microdilution method; assay type: functional; conditions: Escherichia coli, ATCC 25922
In short: (§3)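 Broth microdilution MIC. Exponentially growing bacteria diluted in sterile liquid medium to a final inoculum of 1 × 10⁴ CFU/mL. Cultured with compound dilutions for 16-20 h; compounds tested at 100, 50, 10 and 1 µg/mL. MIC taken as the concentration giving 100% inhibition of bacterial growth.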

Klebsiella aerogenes = assay: Antibacterial activity against Enterobacter aerogenes after 16 to 20 hrs by broth microdilution method; assay type: functional; conditions: Klebsiella aerogenes; in short: as §3
Proteus vulgaris = assay: Antibacterial activity against Proteus vulgaris ATCC 49132 after 16 to 20 hrs by broth microdilution method; assay type: functional; in short: as §3
Pseudomonas aeruginosa = assay: Antibacterial activity against Pseudomonas aeruginosa […] after 16 to 20 hrs by broth microdilution method; assay type: functional; conditions: Pseudomonas aeruginosa, ATCC 13048; in short: as §3
Salmonella typhimurium = assay: Antibacterial activity against Salmonella Typhimurium after 16 to 20 hrs by broth microdilution method; assay type: functional, Salmonella enterica subsp. enterica serovar Typhimurium; conditions: Salmonella enterica; in short: as §3
[9] = test system: Staphylococcus epidermidis; assay: Antibacterial activity against Staphylococcus epidermidis ATCC 14990 after 16 to 20 hrs by broth microdilution method; assay type: functional; conditions: for MIC: Staphylococcus epidermidis, ATCC 14990; in short: as §3
Staphylococcus aureus = assay: Antibacterial activity against Staphylococcus aureus ATCC 25923 after 16 to 20 hrs by broth microdilution method; assay type: functional; conditions: for MIC: Staphylococcus aureus, ATCC 25923; in short: as §3
Bacillus subtilis = assay: Antibacterial activity against Bacillus subtilis ATCC 6633 after 16 to 20 hrs by broth microdilution method; assay type: functional; conditions: Bacillus subtilis, ATCC 6633; in short: as §3
Listeria monocytogenes = assay: Antibacterial activity Listeria monocytogenes ATCC 15313 after 16 to 20 hrs by broth microdilution method; assay type: functional; conditions: for MIC: Listeria monocytogenes, ATCC 15313; in short: as §3
Streptococcus pyogenes = assay: Antibacterial activity Streptococcus pyogenes ATCC 19615 after 16 to 20 hrs by broth microdilution method; assay type: functional; conditions: for MIC: Streptococcus pyogenes, ATCC 19615; in short: as §3
Streptococcus pneumoniae = assay: Antibacterial activity Streptococcus pneumoniae ATCC 49619 after 16 to 20 hrs by broth microdilution method; assay type: functional; conditions: for MIC: Streptococcus pneumoniae, ATCC 49619; in short: as §3
Enterococcus faecalis = assay: Antibacterial activity Enterococcus faecalis ATCC 29212 after 16 to 20 hrs by broth microdilution method; assay type: functional; conditions: for MIC: Enterococcus faecalis, ATCC 29212; in short: as §3
Vero = assay: Toxicity against Vero cells after 3 days by MTT test; assay type: cell-based; conditions: chlorocebus sabaeus, 72 h
In short: (§4)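 MTT viability assay. Vero or HFF cells seeded at 2.5 × 10⁵ cells/well and left to attach 6-8 h. Exposed to compound at 100, 50, 25, 12.5, 6.3 and 1.5 µg/mL for 3 days at 37 °C, with a DMSO control. MTT added for 4 h, then solubilized overnight; absorbance read at 560-650 nm.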

[10] = Toxicity against human foreskin fibroblast cells after 3 days by MTT test; assay type: cell-based; in short: as §4

O=c1[nH]c(=O)n([C@@H]2O[C@H](CO)[C@@H](O)[C@@H]2O)cc1C(O)C(Br)Br (some centres undefined)
inhibition at 100 µg/mL [1]: 0% | inhibition at 100 µg/mL (Mycobacterium avium [2]): 0%

O=c1[nH]c(=O)n([C@@H]2O[C@H](CO)[C@@H](O)[C@@H]2O)cc1Br
inhibition at 100 µg/mL [1]: 0% | inhibition at 100 µg/mL (Mycobacterium avium [2]): 0%

Cc1cn([C@@H]2O[C@H](CO)[C@@H](O)[C@@H]2O)c(=O)[nH]c1=S
inhibition at 100 µg/mL [1]: 0% | inhibition at 100 µg/mL (Mycobacterium avium [2]): 0%

CCCCCCCCCCC#Cc1cn([C@@H]2O[C@H](CO)[C@@H](O)[C@H]2F)c(=O)[nH]c1=O
inhibition at 100 µg/mL [1]: 100% | inhibition at 50 µg/mL [3]: 100% | inhibition at 10 µg/mL [4]: 100% | inhibition at 1 µg/mL [5]: 70% | MIC90 [6]: 1 µg/mL (≈ 2.44 µM) | inhibition at 100 µg/mL (Mycobacterium avium [2]): 100% | inhibition at 50 µg/mL (Mycobacterium avium [7]): 50% | MIC90 (Mycobacterium avium [8]): 50 µg/mL (≈ 122 µM) | MIC (Escherichia coli): > 100 µg/mL | MIC (Klebsiella aerogenes): > 100 µg/mL | MIC (Proteus vulgaris): > 100 µg/mL | MIC (Pseudomonas aeruginosa): > 100 µg/mL | MIC (Salmonella typhimurium): > 100 µg/mL | Inhibition [9]: 100% | MIC [9]: 100 µg/mL (≈ 244 µM) | Inhibition (Staphylococcus aureus): 100% | MIC (Staphylococcus aureus): 100 µg/mL (≈ 244 µM) | MIC (Bacillus subtilis): > 100 µg/mL | Inhibition (Listeria monocytogenes): 100% | MIC (Listeria monocytogenes): 100 µg/mL (≈ 244 µM) | Inhibition (Streptococcus pyogenes): 100% | MIC (Streptococcus pyogenes): 100 µg/mL (≈ 244 µM) | Inhibition (Streptococcus pneumoniae): 100% | MIC (Streptococcus pneumoniae): 100 µg/mL (≈ 244 µM) | Inhibition (Enterococcus faecalis): 100% | MIC (Enterococcus faecalis): 100 µg/mL (≈ 244 µM) | CC10 (Vero): > 100 µg/mL | CC50 at 72 h [10]: > 100 µg/mL

CCCCCCCCCCCCC#Cc1cn([C@@H]2O[C@H](CO)[C@@H](O)[C@@H]2O)c(=O)[nH]c1=O
inhibition at 100 µg/mL [1]: 100% | inhibition at 50 µg/mL [3]: 100% | inhibition at 10 µg/mL [4]: 50% | MIC90 [6]: 10 µg/mL (≈ 22.9 µM) | inhibition at 100 µg/mL (Mycobacterium avium [2]): 0% | CC10 (Vero): > 100 µg/mL | CC50 at 72 h [10]: > 100 µg/mL

CCCCCCCCCCCCC#Cc1cn([C@@H]2O[C@H](CO)[C@@H](O)[C@H]2F)c(=O)[nH]c1=O
inhibition at 100 µg/mL [1]: 100% | inhibition at 50 µg/mL [3]: 100% | inhibition at 10 µg/mL [4]: 50% | MIC90 [6]: 10 µg/mL (≈ 22.8 µM) | inhibition at 100 µg/mL (Mycobacterium avium [2]): 20% | MIC (Escherichia coli): > 100 µg/mL | MIC (Klebsiella aerogenes): > 100 µg/mL | MIC (Proteus vulgaris): > 100 µg/mL | MIC (Pseudomonas aeruginosa): > 100 µg/mL | MIC (Salmonella typhimurium): > 100 µg/mL | Inhibition [9]: 100% | MIC [9]: 100 µg/mL (≈ 228 µM) | Inhibition (Staphylococcus aureus): 100% | MIC (Staphylococcus aureus): 100 µg/mL (≈ 228 µM) | MIC (Bacillus subtilis): > 100 µg/mL | MIC (Listeria monocytogenes): > 100 µg/mL | MIC (Streptococcus pyogenes): > 100 µg/mL | MIC (Streptococcus pneumoniae): > 100 µg/mL | MIC (Enterococcus faecalis): > 100 µg/mL | CC10 (Vero): > 100 µg/mL | CC50 at 72 h [10]: > 100 µg/mL

CCCc1ccc(C#Cc2cn([C@@H]3O[C@H](CO)[C@@H](O)[C@@H]3O)c(=O)[nH]c2=O)cc1
inhibition at 100 µg/mL [1]: 100% | inhibition at 50 µg/mL [3]: 50% | MIC90 [6]: 100 µg/mL (≈ 259 µM) | inhibition at 100 µg/mL (Mycobacterium avium [2]): 25% | CC10 (Vero): > 100 µg/mL | CC50 at 72 h [10]: > 100 µg/mL

CCOC(=O)/C=C/c1cn([C@@H]2O[C@H](CO)[C@@H](O)[C@H]2F)c(=O)[nH]c1=O
inhibition at 100 µg/mL [1]: 0% | inhibition at 100 µg/mL (Mycobacterium avium [2]): 0%

CCOC(=O)C(Cl)C(O)c1cn([C@@H]2O[C@H](CO)[C@@H](O)[C@H]2F)c(=O)[nH]c1=O (some centres undefined)
inhibition at 100 µg/mL [1]: 0% | inhibition at 100 µg/mL (Mycobacterium avium [2]): 0%

CCOC(=O)C(Br)C(O)c1cn([C@@H]2O[C@H](CO)[C@@H](O)[C@H]2F)c(=O)[nH]c1=O (some centres undefined)
inhibition at 100 µg/mL [1]: 0% | inhibition at 100 µg/mL (Mycobacterium avium [2]): 0%

O=c1[nH]c(=O)n([C@@H]2O[C@H](CO)[C@@H](O)[C@H]2F)cc1Br
inhibition at 100 µg/mL [1]: 0% | inhibition at 100 µg/mL (Mycobacterium avium [2]): 0%

O=C(O)/C=C/c1cn([C@@H]2O[C@H](CO)[C@@H](O)[C@@H]2O)c(=O)[nH]c1=O
inhibition at 100 µg/mL [1]: 0% | inhibition at 100 µg/mL (Mycobacterium avium [2]): 0%

COC(CI)c1cn([C@@H]2O[C@H](CO)[C@@H](O)[C@@H]2O)c(=O)[nH]c1=O (some centres undefined)
inhibition at 100 µg/mL [1]: 0% | inhibition at 100 µg/mL (Mycobacterium avium [2]): 0%

CCCCCC#Cc1cn([C@@H]2O[C@H](CO)[C@@H](O)[C@@H]2O)c(=O)[nH]c1=O
inhibition at 100 µg/mL [1]: 25% | inhibition at 100 µg/mL (Mycobacterium avium [2]): 0%

CCCCCCCCC#Cc1cn([C@@H]2O[C@H](CO)[C@@H](O)[C@@H]2O)c(=O)[nH]c1=O
inhibition at 100 µg/mL [1]: 100% | inhibition at 50 µg/mL [3]: 50% | inhibition at 10 µg/mL [4]: 10% | MIC90 [6]: 100 µg/mL (≈ 263 µM) | inhibition at 100 µg/mL (Mycobacterium avium [2]): 50% | CC10 (Vero): > 100 µg/mL | CC50 at 72 h [10]: > 100 µg/mL
